Measurements published in ChEMBL document CHEMBL5154731, “Synthetic methodology-enabled discovery of a tunable indole template for COX-1 inhibition and anti-cancer activity” (Bioorg Med Chem, 2022).
Calls of active or inactive are those of the source. No cut-off for these calls is given here.

Key:
Vero = assay: Cytotoxicity against African green monkey Vero cells assessed as reduction in cell viability at 2.5 to 500 uM measured after 72 hrs by MTS assay; format: toxicity, cell-based; details: chlorocebus sabaeus, dose 2.5-500 µM
In short: (§1)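 Cells seeded at 2000 to 4500/well on day 1. Next day, treated 72 h with drug at 2.5 to 500 μM from a 1% DMSO solution in medium (DMSO control), each in triplicate. All with 10% FBS. MTS reagent added for 2.5–3 h at 37 °C, absorbance at 490 nm; eight points averaged per concentration.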

MDA-MB-231 = assay: Cytotoxicity against human MDA-MB-231 cells assessed as reduction in cell viability measured after 72 hrs by MTS assay; format: functional, cell-based; details: MDA-MB-231, 72 h; in short: as §1
[1] = target: T1, Prostaglandin G/H synthase 1 (Ovis aries, UniProt P05979); assay: Inhibition of full-length ovine COX-1 using arachidonic acid as substrate preincubated for 5 mins followed by substrate addition and measured after 2 mins by colorimetry
T1 sequence (P05979 whole entry): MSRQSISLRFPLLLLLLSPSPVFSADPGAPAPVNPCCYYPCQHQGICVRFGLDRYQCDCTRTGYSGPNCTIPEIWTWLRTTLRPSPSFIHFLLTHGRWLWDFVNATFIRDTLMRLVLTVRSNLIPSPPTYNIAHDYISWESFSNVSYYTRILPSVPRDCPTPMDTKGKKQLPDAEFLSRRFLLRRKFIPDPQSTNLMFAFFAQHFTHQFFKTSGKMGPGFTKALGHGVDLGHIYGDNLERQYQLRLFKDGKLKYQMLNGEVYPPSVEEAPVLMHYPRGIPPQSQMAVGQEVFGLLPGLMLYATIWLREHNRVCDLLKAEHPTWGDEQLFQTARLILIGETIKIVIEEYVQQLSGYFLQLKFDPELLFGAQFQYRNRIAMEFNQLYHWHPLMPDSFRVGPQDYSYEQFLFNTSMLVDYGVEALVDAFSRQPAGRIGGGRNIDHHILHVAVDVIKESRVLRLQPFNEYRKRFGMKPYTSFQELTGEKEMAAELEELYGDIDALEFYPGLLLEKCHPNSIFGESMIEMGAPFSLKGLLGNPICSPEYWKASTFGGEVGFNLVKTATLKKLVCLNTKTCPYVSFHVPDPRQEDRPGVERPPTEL

[2] = Cytotoxicity against African green monkey Vero cells assessed as reduction in cell viability measured after 72 hrs by MTS assay; format: toxicity, cell-based; details: African green monkey (Chlorocebus sabaeus); in short: as §1
A549 = assay: Cytotoxicity against human A549 cells assessed as reduction in cell viability measured after 72 hrs by MTS assay; format: functional, cell-based; details: A549, 72 h; in short: as §1
HeLa = assay: Cytotoxicity against human HeLa cells assessed as reduction in cell viability measured after 72 hrs by MTS assay; format: functional, cell-based; in short: as §1
MCF7 = assay: Cytotoxicity against human MCF7 cells assessed as reduction in cell viability measured after 72 hrs by MTS assay; format: functional, cell-based; details: MCF7, 72 h; in short: as §1
HepG2 [3] = assay: Cytotoxicity against human HepG2 cells assessed as reduction in cell viability measured after 72 hrs by MTS assay; format: functional, cell-based; details: HepG2, 72 h; in short: as §1
[4] = target: T2, Prostaglandin G/H synthase 1 (Ovis aries) (UniProt P05979); assay: Inhibition of full-length ovine COX-1 at 5 uM using arachidonic acid as substrate preincubated for 5 mins followed by substrate addition and measured after 2 mins by colorimetry relative to control; details: time 7.0 min
T2 sequence (whole entry): T1 sequence (P05979 whole entry)

LNCaP = assay: Cytotoxicity against human LNCaP cells over expressing androgen receptor F876L mutant assessed as reduction in cell viability measured after 72 hrs by MTS assay; format: functional, cell-based; in short: as §1
[5] = target: T2, Prostaglandin G/H synthase 1 (Ovis aries); assay: Inhibition of full-length ovine COX-1 at 50 uM using arachidonic acid as substrate preincubated for 5 mins followed by substrate addition and measured after 2 mins by colorimetry relative to control; details: time 7.0 min
DU-145 = assay: Cytotoxicity against human DU-145 cells assessed as reduction in cell viability measured after 72 hrs by MTS assay; format: functional, cell-based; details: DU-145, 72 h; in short: as §1
HepG2 [6] = assay: Induction of apoptosis in human HepG2 cells assessed as decrease in Bcl-2 expression at 75 uM measured after 20 hrs by Western blot analysis; format: functional, cell-based
In short: (§2)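 Hep-G2 (1 × 10^6/well) plated 48 h before treatment, then exposed 20 h to 0.1% DMSO solutions of compound (DMSO control). Cells washed in PBS and lysed in RIPA; 20–40 μg protein run on 4–20% gel at 150 V for 65 min, transferred to PVDF, blocked in 5% BSA. Probed overnight for cleaved and pro-caspase, Bcl-xL, Bcl-2, Bax and actin, then IRDye secondaries 1 h, with fluorescence quantification.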

HepG2 [7] = assay: Induction of apoptosis in human HepG2 cells assessed as increase in cleaved caspase-3 level at 75 uM measured after 20 hrs by Western blot analysis; format: functional, cell-based; in short: as §2
HepG2 [8] = assay: Induction of apoptosis in human HepG2 cells assessed as up regulation of Bax expression at 75 uM measured after 20 hrs by Western blot analysis; format: functional, cell-based; in short: as §2
HepG2 [9] = assay: Down regulation of AR expression in human HepG2 cells at 75 uM measured after 20 hrs by Western blot analysis; format: functional, cell-based
HepG2 [10] = assay: Induction of apoptosis in human HepG2 cells assessed as down regulation of Bcl-xl expression at 75 uM measured after 20 hrs by Western blot analysis; format: functional, cell-based; in short: as §2
HepG2 [11] = assay: Induction of apoptosis in human HepG2 cells assessed as increase in ratio of Bax/Bcl-2 expression at 75 uM measured after 20 hrs by Western blot analysis; format: functional, cell-based; in short: as §2
HepG2 [12] = assay: Cell cycle arrest in human HepG2 cells assessed as increase in cell accumulation at G1/G0 phase at 100 uM measured after 24 to 48 hrs by propidium iodide staining based FACS analysis; format: functional; details: time 24-48 hrs
In short: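 Hep-G2 grown to 70% confluence in 10-cm dishes, treated in 0.1% DMSO medium for 24 or 48 h (0.1% DMSO control). Floating and trypsinized cells pooled, washed in PBS, fixed overnight at –20 °C in 70% ethanol, then 200 μg/mL RNase A for 30 min and 100 μg/mL propidium iodide for 30 min at room temperature. DNA content read by flow cytometry; two independent experiments in duplicate.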

inhibition [4] [%] | inhibition [5] [%] | Compound | Activity (Vero) | IC50 (MDA-MB-231) [µM] | IC50 at 72 h [2] [µM] | IC50 (A549) [µM] | IC50 (HeLa) [µM] | IC50 (MCF7) [µM] | IC50 (HepG2 [3]) [µM] | IC50 (LNCaP) [µM] | IC50 (DU-145) [µM] | other results
 |  | COc1ccc2c(C(=O)O)cn(C)c2c1C(=O)OCC(F)(F)F | Non-Toxic |  |  |  |  |  |  |  |  | 
< 20 | < 20 | COc1ccc2c(CO)cn(C)c2c1C(=O)NCC(F)(F)F |  | 253 | 229 | 164 | 110 | 273 | 58.2 | 99 | 144 | IC50 [1]: 85.8 µM
< 20 | < 20 | COc1ccc2c(Cc3cn(C)c4c(C(=O)NCC(F)(F)F)c(OC)ccc34)cn(C)c2c1C(=O)NCC(F)(F)F | Non-Toxic |  |  |  |  |  |  |  |  | 
< 20 | 22.9 | COc1ccc2c(Cc3cn(C)c4c(C(=O)OCC(F)(F)F)c(OC)ccc34)cn(C)c2c1C(=O)OCC(F)(F)F | Non-Toxic |  |  |  |  |  |  |  |  | 
 |  | Cc1ccc(-c2cc(C(F)(F)F)nn2-c2ccc(S(N)(=O)=O)cc2)cc1 [CELECOXIB] |  | 69.6 | 60.6 | 57.9 | 58.2 | 64.2 | 58.2 | 16.4 | 59.3 | Activity (HepG2 [6]): Active; Activity (HepG2 [7]): Active; Activity (HepG2 [8]): Active; Activity (HepG2 [9]): Active; Activity (HepG2 [10]): Active; Activity (HepG2 [11]): Active; Activity (HepG2 [12]): Active
